Assay results collected from several papers.
Compare with care: the assays were run in different laboratories.
Target: Serine/threonine-protein kinase SIK2 (SIK2, Homo sapiens, UniProt Q9H0K1)

SMILES | observed | action | technique | concentration | quantity | result
CCCS(=O)(=O)Nc1ccc(F)c(C(=O)c2c[nH]c3ncc(-c4ccc(Cl)cc4)cc23)c1F | enzyme activity | inhibitor | – | 1 µM | inhibition | < 10%
CN(C)C(=O)Cn1cc(-c2nc(C3(c4ccc(-c5cnc(N)nc5)cc4)CC3)no2)cn1 | cell-free assay | – | competition with immobilised ligand | 1 µM | remaining binding | 100%
CCN(CC)CCNC(=O)c1c(C)[nH]c(/C=C2\C(=O)Nc3ccc(F)cc32)c1C | cell-free assay | – | – | 0.5 µM | remaining signal | 27.8%
CC(C)(C)c1nc2c(s1)c1nc(N)ncc1c1ccc(NS(=O)(=O)c3c(F)cccc3F)c(F)c12 | enzyme activity | inhibitor | radiometric | 1 µM | remaining activity | 101%
CC(=O)C1=C(C)N(c2cccc(C(F)(F)F)c2)C(=O)N[C@@H]1c1ccc(C#N)nc1 | cell-free assay | – | competition with immobilised ligand | 1 µM | remaining binding | 87.8%
O=C1Nc2ccc(Cl)cc2C1=Cc1cc(Cl)c(O)c(Cl)c1 | cell-free assay | – | – | 0.5 µM | remaining signal | 95%
Nc1ncnc2occ(-c3ccc(NC(=O)Nc4cc(C(F)(F)F)ccc4F)cc3)c12 | cell-free assay | inhibitor | – | 20 µM | remaining signal | 57%
Cc1ccc(C(=O)Nc2ccc(CN3CCN(C)CC3)c(C(F)(F)F)c2)cc1C#Cc1cnc2cccnn12 | enzyme activity | inhibitor | – | 23.5 nM | remaining activity | 67%
CC(C)(O)[C@H]1CC[C@H](Nc2ccc3ncc(-c4cccc(C(F)(F)F)c4)n3n2)CC1 | enzyme activity | inhibitor | – | 1 µM | remaining activity | 47.7%
O=C(NCCCC1CCCCC1)c1ccc(CNC(=O)c2cnn(-c3ccccc3)c2C(F)(F)F)cc1 | cell-free assay | – | competition with immobilised ligand | 0.1 µM | remaining binding | 100%
COc1cc2ncnc(Nc3ccc(Oc4ccccc4)cc3C)c2cc1OC | enzyme activity | inhibitor | – | 1 µM | inhibition | 3%
COc1cc(Nc2cnc(C#N)c(O[C@H](C)CN(C)C)n2)ncc1-c1cnn(C)c1 | enzyme activity | inhibitor | radiometric | 1 µM | remaining activity | 80%
COc1cc(-c2cc(-c3ccc(N4CCNCC4)cc3)cnc2N)cc(OC)c1OC | enzyme activity | inhibitor | – | 0.1 µM | inhibition | 66%
Cc1cc(NC(=O)c2cccc(S(F)(F)(F)(F)F)c2)cc(-n2ccn3nc(-c4cccnc4)cc23)c1 | cell-free assay | – | competition with immobilised ligand | 1 µM | remaining binding | 100%
O=C1NC(=O)c2cc(Nc3ccc(F)cc3)c(Nc3ccc(F)cc3)cc21 | cell-free assay | – | – | 0.5 µM | remaining signal | 103%
CN([C@@H]1CCc2c(CC(=O)O)c3cc(S(C)(=O)=O)ccc3n2C1)S(=O)(=O)c1ccc(F)cc1 | cell-free assay | – | competition with immobilised ligand | 1 µM | remaining binding | 93%
FC(F)(F)Oc1cccc(-c2cnc3ccc(-c4ccncc4)nn23)c1 | enzyme activity | inhibitor | radiometric | 1 µM | activity vs control | 68%
O=C1CCc2cc(Nc3cc(OC4CCOCC4)c([N+](=O)[O-])cc3Cl)ccc2N1 | cell-free assay | – | competition with immobilised ligand | 1 µM | remaining binding | 100%
Cc1sc(C(=O)NC2COC2)cc1-n1cc(NC(=O)Nc2c(F)cccc2Cl)cn1 | enzyme activity | inhibitor | – | 10 µM | remaining activity | 89.8%
